Structures are written as SMILES. Activity calls are given as the source filed them. No cut-off for these calls is given here.

Data set [1] is described as follows: Inhibition of hedgehog signaling pathway in mouse Light2 cells after 48 hrs by Gli-luciferase reporter gene assay. It counts as cell-based. (In general: Reporter assays use an easily measured gene product as a stand-in for the process of interest.)
The species named for data set [2] is Mus musculus. Nature of the data set: Inhibition of hedgehog signaling pathway in mouse Light2 cells at 100 nM after 48 hrs by Gli-luciferase reporter gene assay relative to control. It counts as cell-based. A digest of the protocol: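 Single-concentration screen at 100 nM in Light II cells (NIH-3T3 with stable Gli-firefly luciferase reporter and Renilla luciferase vector), kept in DMEM/10% FBS with zeocin and G418 at 37°C, 5% CO₂. Cells treated 48 h; percent inhibition of Gli reporter from dual luciferase assay.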

Data set [3] relates to Mus musculus. Nature of the data set: Toxicity in athymic nude mouse implanted with mouse Ptch+/- p53-/- medulloblastoma cells assessed as body weight loss at 10 to 20 mg/kg, po administered twice daily via gavage measured every other day during compound dosing. It counts as organism-based. Conditions: in vivo. The gist of the method:
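Nude mice bearing subcutaneous right-flank Ptch+/-p53-/- medulloblastoma fragment allografts, dosed by oral gavage twice daily (vehicle 0.5% NaCMC suspension) once tumors reached 150–200 mm³. Body weights recorded alongside caliper tumor measurements taken every other day; five animals per group.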

The subject of data set [4] is Medulloblastoma cell. Nature of the data set: Anti-tumor activity against mouse Ptch+/- p53-/- medulloblastoma cells implanted in athymic nude mouse assessed as tumor growth inhibition at 10 to 20 mg/kg, po administered twice daily via gavage measured every other day during compound dosing. Format: functional, organism-based. The gist of the method:
(§1)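 Allograft from spontaneous intracranial medulloblastomas of Ptch+/-p53-/- mice, first passaged subcutaneously in athymic nude mice; 1 mm³ fragments implanted by trocar into the right flank. Oral gavage twice a day started at 150–200 mm³, in 0.5% NaCMC suspension. Caliper length and width taken every other day, V = L×W²/2. Five mice per group, means ± SEM.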

For data set [5], the system named is Medulloblastoma cell. Kind of data set: Anti-tumor activity against mouse Ptch+/- p53-/- medulloblastoma cells implanted in athymic nude mouse assessed as tumor growth inhibition at 20 mg/kg, po administered twice daily via gavage measured every other day during compound dosing. It counts as functional, organism-based. A digest of the protocol:
as §1

Compound `Cc1c(-c2ccnn2C)nnc(N2CCC(NC(=O)NC3CCCC3)CC2)c1C` registered an IC50 in data set [1] greater than 100 nM. Also, the inhibition in data set [2] came to 24.4%.
In the same order, the values of `Cc1c(-c2ccnn2C)nnc(N2CCC(NC(=O)Nc3ccccc3)CC2)c1C` are greater than 100 nM and 26.2%.
In the case of `Cc1c(-c2ccnn2C)nnc(N2CC[C@@H](NC(=O)c3ccc(F)cc3C(F)(F)F)C2)c1C`, the IC50 in data set [1] was 36.4 nM. The inhibition in data set [2] turned out to be 54.1%.
Compound `COc1ccc(-c2nnc(N3CCC(NC(=O)c4ccc(F)cc4C(F)(F)F)CC3)c(C)c2C)cc1` yielded an IC50 in data set [1] of 22 nM. Besides, the inhibition in data set [2] worked out at 74.5%.
Taken in the same sequence, the figures for `Cc1c(-c2ccnn2C)nnc(N2CCC(NC(=O)c3cc(F)ccc3C(F)(F)F)CC2)c1C` were 61.5 nM and 82%.
In turn, `Cc1c(-c2ccc(C#N)cc2)nnc(N2CCC(NC(=O)c3ccc(F)cc3C(F)(F)F)CC2)c1C` registered an IC50 in data set [1] of 8.5 nM. Moreover, the inhibition in data set [2] came to 111%.
With `Cc1c(-c2ccnn2C)nnc(N2CCC(Nc3cnc(C(C)(C)O)cn3)CC2)c1C`, the IC50 in data set [1] is greater than 100 nM. Also, in data set [2], the inhibition worked out at 10.8%.
For the compound `Cc1c(-c2ccccc2)nnc(N2CCC(NC(=O)c3ccc(F)cc3C(F)(F)F)CC2)c1C`, the IC50 in data set [1] amounted to 25.5 nM. The inhibition in data set [2] stood at 90.2%.
In the same order, the values of `CN(C(=O)c1ccc(F)cc1C(F)(F)F)C1CCN(c2nnc(-c3ccnn3C)c3ccccc23)CC1` [TALADEGIB] are 2.26 nM and 95%.
In turn, `Cc1c(-c2ccnn2C)nnc(N2CCC(NC(=O)c3ccccc3C(F)(F)F)CC2)c1C` registered an IC50 in data set [1] of 32.8 nM. Also, the inhibition in data set [2] worked out at 79.7%.
On to `Cc1c(-c2ccnn2C)nnc(N2CCC(NC(=O)c3ccc(F)cc3C(F)(F)F)CC2)c1C`, for which the Activity entry in data set [3] was “Non-Toxic”. The midpoint of inhibition in data set [1], the IC50, lay at 2.33 nM. For the same compound, the inhibition in data set [2] was found to be 89.5%. For the same compound, in data set [4], the TGI entry was “Active”.
Compound `Cc1c(-c2ccncc2)nnc(N2CCC(NC(=O)c3ccc(F)cc3C(F)(F)F)CC2)c1C` returned an IC50 in data set [1] of 43.2 nM. Further, in data set [2], the inhibition came out at 76%.
`CS(=O)(=O)c1ccc(C(=O)Nc2ccc(Cl)c(-c3ccccn3)c2)c(Cl)c1` [VISMODEGIB]: the TGI result in data set [5] was “Active”. Half-maximal inhibition in data set [1] (IC50) was put at 2.46 nM. Also, the inhibition in data set [2] was 108%.
In data set [1], `Cc1c(-c2ccnn2C)nnc(N2CCC(NC(=O)Nc3cccnc3)CC2)c1C` had an IC50 greater than 100 nM. Besides, the inhibition in data set [2] was 3.47%.
In the same order, the values of `Cc1c(-c2ccnn2C)nnc(N2CCC(NC(=O)Oc3ccccc3)CC2)c1C` are greater than 100 nM and 41.2%.
In data set [1], `Cc1c(-c2ccnn2C)nnc(N2CCC(NC(=O)c3ccc(Sc4ccccc4)cc3C(F)(F)F)CC2)c1C` came in with an IC50 of 32.5 nM. Also, the inhibition in data set [2] was determined as 82.8%.
`Cc1c(-c2ccnn2C)nnc(N2CCC(NC(=O)NC3CCCCCC3)CC2)c1C` came in with an IC50 in data set [1] greater than 100 nM. For the same compound, in data set [2], the inhibition is 45.7%.
In data set [1], `Cc1c(-c2ccnn2C)nnc(N2CCC(NC(=O)c3c(F)cccc3C(F)(F)F)CC2)c1C` came in with an IC50 of 42.9 nM. The inhibition in data set [2] came to 79.8%.
Taken in the same sequence, the figures for `Cc1c(-c2ccc(Cl)cc2)nnc(N2CCC(NC(=O)c3ccc(F)cc3C(F)(F)F)CC2)c1C` were 43.8 nM and 85%.
Taken in the same sequence, the figures for `Cc1c(-c2ccnn2C)nnc(N2CCC(N(C)C(=O)c3ccc(F)cc3C(F)(F)F)CC2)c1C` were 30 nM and 60.9%.
The compound `Cc1c(-c2ccnn2C)nnc(N2CCC(NC(=O)c3cccc(F)c3)CC2)c1C` showed an IC50 in data set [1] greater than 100 nM. Also, the inhibition in data set [2] amounted to 82.1%.
Taken in the same sequence, the figures for `Cc1c(-c2ccnn2C)nnc(N2CCC(NC(=O)OC3CCCCC3)CC2)c1C` were greater than 100 nM and 26.6%.
In the same order, the values of `Cc1c(-c2ccccc2Cl)nnc(N2CCC(NC(=O)c3ccc(F)cc3C(F)(F)F)CC2)c1C` are 7.02 nM and 106%.
Taken in the same sequence, the figures for `Cc1c(-c2ccnn2C)nnc(N2CCC(Nc3ccc(C(C)(C)O)nn3)CC2)c1C` were greater than 100 nM and 20.6%.
For `Cc1c(-c2ccnn2C)nnc(N2CCC(Nc3cnc(S(C)(=O)=O)cn3)CC2)c1C`, in data set [1], the IC50 is greater than 100 nM. In addition, in data set [2], the inhibition amounted to 23.8%.
The compound `Cc1c(-c2ccnn2C)nnc(N2CCC(NC(=O)c3ccc(Cl)cc3C(F)(F)F)CC2)c1C` returned a concentration for half-maximal inhibition (IC50) in data set [1] of 25.1 nM.
For `Cc1c(-c2ccnn2C)nnc(N2CCC(NC(=O)c3ccc(Oc4ccccc4F)cc3C(F)(F)F)CC2)c1C`, in data set [1], the IC50 was found to be 16.6 nM. In data set [2], the inhibition was 91.5%.
Compound `Cc1c(-c2ccnn2C)nnc(N2CCN(C(=O)c3ccc(F)cc3C(F)(F)F)CC2)c1C` registered an IC50 in data set [1] greater than 100 nM. Besides, in data set [2], the inhibition was -6.57%.
Turning to `Cc1c(-c2ccnn2C)nnc(N2CCC(Nc3ccc(C(C)(C)O)cn3)CC2)c1C`, the IC50 in data set [1] is greater than 100 nM. The inhibition in data set [2] was 31.8%.
Taken in the same sequence, the figures for `Cc1ccc(-c2nnc(N3CCC(NC(=O)c4ccc(F)cc4C(F)(F)F)CC3)c(C)c2C)cc1` were 12.2 nM and 101%.
In the same order, the values of `Cc1c(-c2ccnn2C)nnc(N2CCC(NC(=O)c3ccc(Oc4ccccc4)cc3C(F)(F)F)CC2)c1C` are 36.5 nM and 78.9%.

The term IC50 denotes the concentration that inhibits the measured activity by half. A low value points to greater potency in that assay. By inhibition is commonly meant the change of the read-out against control, counted positive when it falls.

(Values after ChEMBL document CHEMBL4118161, “Synthesis and evaluation of novel dimethylpyridazine derivatives as hedgehog signaling pathway inhibitors” (Bioorg Med Chem, 2018).)
